Source: ChEMBL document CHEMBL1124216, “A novel class of potential central nervous system agents. 3-Phenyl-2-(1-piperazinyl)-5H-1-benzazepines” (1988)

Assays:
Type in all cases: functional
Mus musculus [1] = assay: Antimaximal electroshock seizure (MES) activity in mice after peroral administration of 100 mg/kg of compound; 0/5; settings: route oral
Mus musculus [2] = assay: Antitremorine activity(TRM) of mice after peroral administration of mg/kg of compound; No inhibition
Mus musculus [3] = assay: Antiexploratory activity (EXPL) of mice determined by an antimex activity meter, mg/kg of dose was administered perorally; Slight inhibition (31-50%)
Mus musculus [4] = assay: Antireserpine activity (RES) of mice after peroral administration of mg/kg of compound; Slight inhibition (31-50%)
Mus musculus [5] = assay: Antimaximal electroshock seizure activity was determined in mice when administered perorally; settings: po
Mus musculus [6] = assay: The homovanillic acid (HVA) levels in mouse brain at 50 mg/kg of dose.
Outline: (§1)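 Mice dosed orally in 0.5% aqueous tragacanth; brains of five mice per compound pooled. Homovanillic acid measured in brain extracts and reported as brain level.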

Mus musculus [7] = assay: Exploratory activity of mice determined by an antimex activity meter, 50 mg/kg of dose was administered perorally; settings: Mus musculus, po
Outline: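 Male Std-ddY mice (20-25 g), five per dose; compound in 0.5% aqueous tragacanth given orally. Two hours later each mouse placed in an Animex activity meter cage and locomotor activity counted for 3 min. Mean suppression expressed as percent inhibition of control; ED50 by Litchfield-Wilcoxon.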

Mus musculus [8] = assay: The homovanillic acid (HVA) levels in mouse brain at 10 mg/kg of dose.; outline: as §1
Mus musculus [9] = assay: Antireserpine activity(RES) of mice after peroral administration of 50 mg/kg of compound; No inhibition; settings: route oral
Mus musculus [10] = assay: Antitremorine activity(TRM) of mice after peroral administration of 100 mg/kg of compound; No inhibition; settings: route oral
Mus musculus [11] = assay: 3,4 -Dihydroxy phenylacetic acid (DOPAC) levels in mouse brain at 50 mg/kg dose.
Outline: (§2)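 Male Std-ddY mice, 20-25 g, dosed orally with compound in 0.5% aqueous tragacanth. DOPAC was measured fluorometrically after purification by column chromatography on Sephadex G-10 and QAE-Sephadex. Brains from five mice per compound were pooled for each determination.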

Mus musculus [12] = assay: Exploratory activity of mice determined by an antimex activity meter, 10 mg/kg of dose was administered perorally; settings: route oral
Canis familiaris = assay: Inhibition of apomorphine induced emesis in dogs at 1 mg/kg of dose.; settings: Canis lupus familiaris
Outline: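 Beagle dogs (10-15 kg), groups of three, given compound po in a gelatin capsule; 2 h later apomorphine hydrochloride 0.3 mg/kg sc. Vomiting counted for 1 h; mean inhibition as percent of control. ED50 is the dose giving 50% inhibition of emesis, by Litchfield-Wilcoxon.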

Mus musculus [13] = assay: Antiexploratory activity (EXPL) of mice determined by an antimex activity meter, 50 mg/kg of dose was administered perorally; Slight inhibition (31-50%); settings: route oral
Mus musculus [14] = assay: 3,4 -Dihydroxy phenylacetic acid (DOPAC) levels in mouse brain at 10 mg/kg dose.; outline: as §2

| Compound | Activity (Mus musculus [1]) | Inhibition (Mus musculus [2]) [%] | Inhibition (Mus musculus [3]) [%] | Inhibition (Mus musculus [4]) [%] | ED50 (Mus musculus [5]) [mg/kg] | Control (Mus musculus [6]) [%] | inhibition in vivo at 50 mg/kg (Mus musculus [7]) [%] | Control (Mus musculus [8]) [%] | inhibition in vivo at 50 mg/kg (Mus musculus [9]) [%] | inhibition in vivo at 100 mg/kg (Mus musculus [10]) [%] | Control (Mus musculus [11]) [%] | inhibition in vivo at 10 mg/kg (Mus musculus [12]) [%] | inhibition in vivo at 1 mg/kg (Canis familiaris) [%] | inhibition in vivo at 50 mg/kg (Mus musculus [13]) [%] | Control (Mus musculus [14]) [%] |
| --- | --- | --- | --- | --- | --- | --- | --- | --- | --- | --- | --- | --- | --- | --- | --- |
| Cl.Cl.OCCN1CCN(C2=Nc3ccccc3CC=C2c2ccccc2)CC1 | 0 | <30 | 31 | 31 | > 100 |  |  |  |  |  |  |  |  |  |  |
| Cl.Cl.OCCN1CCN(C2=Nc3ccccc3CC=C2c2ccc(Br)cc2)CC1 | 0 |  |  |  |  | 335 | 36.1 | 181 | < 30 | < 30 | 291 | 31.9 | 72.5 | 31 | 106 |
